The source made the active and inactive calls. The calls are words filed in the database; no cut-off is given here.
Experiments:
[1] = tested on: Candida albicans; experiment: Antifungal activity against fluconazole-resistant Candida albicans 632 assessed as inhibition of microbial growth by NCCLS protocol based method; assay type: functional
[2] = tested on: Aspergillus fumigatus; experiment: Antifungal activity against Aspergillus fumigatus KM8001 assessed as inhibition of microbial growth by NCCLS protocol based method; assay type: functional
In short: (§1)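 Broth MIC50 determined following NCCLS guidelines in Sabouraud medium, with fungal suspension in 24-well format. Compound tested at 0.0625, 0.125, 0.5, 1, 2, 4, 8 and 16 μg/mL. Plates cultured statically at 35 °C. MIC50 is the lowest concentration giving 50% growth inhibition. Naftifine and fluconazole served as positive controls.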

[3] = tested on: Nakaseomyces glabratus; experiment: Antifungal activity against Candida glabrata ATCC 0001 assessed as inhibition of microbial growth by NCCLS protocol based method; assay type: functional; in short: as §1
[4] = tested on: Candida albicans; experiment: Antifungal activity against fluconazole-resistant Candida albicans CaR assessed as inhibition of microbial growth by NCCLS protocol based method; assay type: functional
[5] = tested on: Candida albicans; experiment: Antifungal activity against Candida albicans ATCC 10231 assessed as inhibition of microbial growth by NCCLS protocol based method; assay type: functional; in short: as §1
[6] = tested on: Candida tropicalis; experiment: Antifungal activity against Candida tropicalis ATCC 1369 assessed as inhibition of microbial growth by NCCLS protocol based method; assay type: functional; in short: as §1
[7] = tested on: Candida albicans; experiment: Antifungal activity against fluconazole-resistant Candida albicans 901 assessed as inhibition of microbial growth by NCCLS protocol based method; assay type: functional
[8] = tested on: Candida albicans; experiment: Antifungal activity against fluconazole-resistant Candida albicans 17# assessed as inhibition of microbial growth by NCCLS protocol based method; assay type: functional
[9] = tested on: Candida albicans; experiment: Antifungal activity against fluconazole-resistant Candida albicans 904 assessed as inhibition of microbial growth by NCCLS protocol based method; assay type: functional
[10] = tested on: Pichia kudriavzevii; experiment: Antifungal activity against Candida krusei ATCC 6258 assessed as inhibition of microbial growth by NCCLS protocol based method; assay type: functional; in short: as §1
[11] = biological target: T1, Lanosterol 14-alpha demethylase (Candida albicans (strain SC5314 / ATCC MYA-2876) (Yeast), UniProt P10613); experiment: Inhibition of CYP51 in Candida albicans ATCC SC5314 assessed as ergosterol level at 0.125 ug/ml incubated for 48 hrs by LC/MS analysis (reference value: 95.1 %); parameters: scale not given: the % may be the effect or the level left; conditions: candida albicans sc5314, 48 h, at 0.125 µg/mL
In short: (§2)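 C. albicans ATCC SC5314 cells exposed to drug at 0.125, 0.5 or 4 μg/mL for 48 h, alongside an untreated control. Sterols were extracted and analysed by LC-MS. Ergosterol, squalene, lanosterol, eburicol and unknown sterols are each given as % of total sterols, calculated from the peak area ratio of each component.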

[12] = biological target: T1, Lanosterol 14-alpha demethylase; experiment: Inhibition of CYP51 in Candida albicans ATCC SC5314 assessed as ergosterol level at 4 ug/ml incubated for 48 hrs by LC/MS analysis (reference value: 95.1 %); parameters: scale not given: the % may be the effect or the level left; conditions: candida albicans sc5314, 48 h, at 4 µg/mL
In short: (§3)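 C. albicans SC5314 cells exposed to compound (0.125, 0.5 or 4 μg/mL) for 48 h alongside untreated and naftifine/fluconazole-treated groups; sterol fraction analysed by LC-MS; each component expressed as percent of total sterols from peak area ratios.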

[13] = biological target: T1, Lanosterol 14-alpha demethylase; experiment: Inhibition of CYP51 in Candida albicans ATCC SC5314 assessed as lanosterol level at 0.5 ug/ml incubated for 48 hrs by LC/MS analysis; parameters: scale not given: the % may be the effect or the level left; conditions: candida albicans sc5314, 48 h, at 0.5 µg/mL; in short: as §3
[14] = biological target: T1, Lanosterol 14-alpha demethylase; experiment: Inhibition of CYP51 in Candida albicans ATCC SC5314 assessed as ergosterol level at 0.5 ug/ml incubated for 48 hrs by LC/MS analysis (reference value: 95.1 %); parameters: scale not given: the % may be the effect or the level left; conditions: candida albicans sc5314, 48 h, at 0.5 µg/mL; in short: as §3
[15] = biological target: T1, Lanosterol 14-alpha demethylase; experiment: Inhibition of CYP51 in Candida albicans ATCC SC5314 assessed as unknown sterol level at 0.125 ug/ml incubated for 48 hrs by LC/MS analysis; parameters: scale not given: the % may be the effect or the level left; conditions: candida albicans sc5314, 48 h, at 0.125 µg/mL; in short: as §2
[16] = biological target: T1, Lanosterol 14-alpha demethylase; experiment: Inhibition of CYP51 in Candida albicans ATCC SC5314 assessed as eburicol level at 4 ug/ml incubated for 48 hrs by LC/MS analysis (reference value: 1.4 %); parameters: scale not given: the % may be the effect or the level left; conditions: candida albicans sc5314, 48 h, at 4 µg/mL; in short: as §3
[17] = biological target: T1, Lanosterol 14-alpha demethylase; experiment: Inhibition of CYP51 in Candida albicans ATCC SC5314 assessed as unknown sterol level at 4 ug/ml incubated for 48 hrs by LC/MS analysis; parameters: scale not given: the % may be the effect or the level left; conditions: candida albicans sc5314, 48 h, at 4 µg/mL; in short: as §3
[18] = tested on: Candida albicans; experiment: Antifungal activity against Candida albicans ATCC SC5314 assessed as induction of cell fracture at 10 nM/mL by polarizing microscopy; assay type: functional, organism-based; conditions: dose 10.0 nmol/ml
In short: (§4)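 C. albicans ATCC SC5314 observed by polarizing microscopy over treatment time. Untreated, fluconazole- and naftifine-treated control groups were included. Cell density, dividing cells and cell fracture were assessed, with cell counts taken per field.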

[19] = tested on: Candida albicans; experiment: Antifungal activity against Candida albicans ATCC SC5314 assessed as reduction in cell division at 10 nM/mL by polarizing microscopy; assay type: functional, organism-based; conditions: dose 10.0 nmol/ml; in short: as §4
[20] = biological target: T1, Lanosterol 14-alpha demethylase; experiment: Inhibition of CYP51 in Candida albicans ATCC SC5314 assessed as lanosterol level at 0.125 ug/ml incubated for 48 hrs by LC/MS analysis; parameters: scale not given: the % may be the effect or the level left; conditions: candida albicans sc5314, 48 h, at 0.125 µg/mL; in short: as §2
[21] = tested on: Candida albicans; experiment: Antifungal activity against Candida albicans ATCC SC5314 assessed as decrease in fungal cell density at 10 nM/mL by polarizing microscopy; assay type: functional, organism-based; conditions: dose 10.0 nmol/ml; in short: as §4
[22] = biological target: T1, Lanosterol 14-alpha demethylase; experiment: Inhibition of CYP51 in Candida albicans ATCC SC5314 assessed as eburicol level at 0.125 ug/ml incubated for 48 hrs by LC/MS analysis (reference value: 1.4 %); parameters: scale not given: the % may be the effect or the level left; conditions: candida albicans sc5314, 48 h, at 0.125 µg/mL; in short: as §2
[23] = biological target: T1, Lanosterol 14-alpha demethylase; experiment: Inhibition of CYP51 in Candida albicans ATCC SC5314 assessed as eburicol level at 0.5 ug/ml incubated for 48 hrs by LC/MS analysis (reference value: 1.4 %); parameters: scale not given: the % may be the effect or the level left; conditions: candida albicans sc5314, 48 h, at 0.5 µg/mL; in short: as §3
[24] = biological target: T1, Lanosterol 14-alpha demethylase; experiment: Inhibition of Candida albicans ATCC SC5314 CYP51 incubated for 30 mins by HPLC method
[25] = biological target: T1, Lanosterol 14-alpha demethylase; experiment: Inhibition of CYP51 in Candida albicans ATCC SC5314 assessed as unknown sterol level at 0.5 ug/ml incubated for 48 hrs by LC/MS analysis; parameters: scale not given: the % may be the effect or the level left; conditions: candida albicans sc5314, 48 h, at 0.5 µg/mL; in short: as §3
[26] = biological target: T1, Lanosterol 14-alpha demethylase; experiment: Inhibition of CYP51 in Candida albicans ATCC SC5314 assessed as squalene level at 4 ug/ml incubated for 48 hrs by LC/MS analysis; parameters: scale not given: the % may be the effect or the level left; conditions: candida albicans sc5314, 48 h, at 4 µg/mL; in short: as §3
[27] = biological target: T1, Lanosterol 14-alpha demethylase; experiment: Inhibition of CYP51 in Candida albicans ATCC SC5314 assessed as lanosterol level at 4 ug/ml incubated for 48 hrs by LC/MS analysis; parameters: scale not given: the % may be the effect or the level left; conditions: candida albicans sc5314, 48 h, at 4 µg/mL; in short: as §3
[28] = Inhibition of Candida albicans ATCC SC5314 SE incubated for 30 mins by spectrophotometric method
In short: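 Enzymes (SE, CYP51) extracted from C. albicans SC5314 using kits. 50 µg enzyme incubated with varying compound concentrations for 30 min at 37 °C in Tris pH 7.4, KCl, MgCl2, 2 mM NADPH, with squalene or eburicol as substrate. Reaction stopped with acetonitrile and centrifuged. Eburicol consumption (CYP51) read by HPLC. Squalene, after sulfuric acid/formaldehyde derivatization, read at 400 nm (SE). IC50 reported.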

T1 sequence (P10613 whole entry): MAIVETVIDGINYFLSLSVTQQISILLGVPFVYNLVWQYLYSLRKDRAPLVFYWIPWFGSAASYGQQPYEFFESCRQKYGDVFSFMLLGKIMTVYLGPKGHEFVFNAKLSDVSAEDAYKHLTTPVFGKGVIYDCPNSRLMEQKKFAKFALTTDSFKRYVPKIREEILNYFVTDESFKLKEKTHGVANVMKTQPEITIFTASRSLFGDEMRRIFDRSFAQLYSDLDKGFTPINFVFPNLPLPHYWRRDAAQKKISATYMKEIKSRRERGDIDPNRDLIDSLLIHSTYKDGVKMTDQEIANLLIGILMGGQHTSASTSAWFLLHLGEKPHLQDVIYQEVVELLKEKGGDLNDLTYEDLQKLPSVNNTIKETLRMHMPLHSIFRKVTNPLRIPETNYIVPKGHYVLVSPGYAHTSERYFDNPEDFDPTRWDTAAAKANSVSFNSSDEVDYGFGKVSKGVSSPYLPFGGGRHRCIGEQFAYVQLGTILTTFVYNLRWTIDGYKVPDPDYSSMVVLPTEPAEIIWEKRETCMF

CN(CC(=O)Nc1cccnc1)C(=O)c1ccc2ccccc2c1
MIC50 [1]: > 16 µg/mL
MIC50 [2]: 4 µg/mL
MIC50 [3]: 0.25 µg/mL
MIC50 [4]: 4 µg/mL
MIC50 [5]: 0.125 µg/mL
MIC50 [6]: 0.125 µg/mL
MIC50 [7]: > 16 µg/mL
MIC50 [8]: 8 µg/mL
MIC50 [9]: > 16 µg/mL
MIC50 [10]: 0.25 µg/mL

O=C(NC(Cn1ccnc1)C(=O)NC1CCCCC1)c1ccc2ccccc2c1 (stereo unspecified)
MIC50 [2]: > 16 µg/mL
MIC50 [3]: 0.25 µg/mL
MIC50 [5]: 0.5 µg/mL
MIC50 [6]: 0.5 µg/mL
MIC50 [10]: 0.5 µg/mL

CN(CC(=O)NC(Cn1ccnc1)C(=O)c1ccccc1)C(=O)c1ccc2ccccc2c1 (stereo unspecified)
MIC50 [2]: 8 µg/mL
MIC50 [3]: 0.25 µg/mL
MIC50 [5]: 0.125 µg/mL
MIC50 [6]: 0.25 µg/mL
MIC50 [10]: 0.25 µg/mL

CN(CC(=O)NC(Cn1ccnc1)C(=O)c1ccccc1)C(=O)c1cccc2ccccc12 (stereo unspecified)
MIC50 [2]: 8 µg/mL
MIC50 [3]: 0.25 µg/mL
MIC50 [5]: 0.5 µg/mL
MIC50 [6]: 0.25 µg/mL
MIC50 [10]: 0.5 µg/mL

O=C(NC(Cn1ccnc1)C(=O)NC1CCCCC1)c1cccc2ccccc12 (stereo unspecified)
MIC50 [2]: > 16 µg/mL
MIC50 [3]: 0.25 µg/mL
MIC50 [5]: 0.5 µg/mL
MIC50 [6]: 1 µg/mL
MIC50 [10]: 0.5 µg/mL

O=C(NC(Cn1ccnc1)C(=O)NC1CCCC1)c1cccc2ccccc12 (stereo unspecified)
MIC50 [2]: > 16 µg/mL
MIC50 [3]: 2 µg/mL
MIC50 [5]: 0.5 µg/mL
MIC50 [6]: 0.5 µg/mL
MIC50 [10]: 0.5 µg/mL

OC(Cn1cncn1)(Cn1cncn1)c1ccc(F)cc1F [FLUCONAZOLE]
Activity [11]: 78.5%
Activity [12]: 12.7%
MIC50 [1]: 8 µg/mL
Activity [13]: 8.9%
Activity [14]: 43.9%
MIC50 [2]: > 16 µg/mL
Activity [15]: 3.6%
MIC50 [3]: 0.25 µg/mL
Activity [16]: 64.5%
Activity [17]: 5.2%
Activity [18]: Active
MIC50 [4]: > 16 µg/mL
MIC50 [5]: 0.25 µg/mL
Activity [19]: Active
MIC50 [6]: 0.25 µg/mL
Activity [20]: 5.1%
Activity [21]: Active
Activity [22]: 12.8%
Activity [23]: 42.5%
IC50 [24]: 116 nM
MIC50 [7]: > 16 µg/mL
MIC50 [8]: 8 µg/mL
MIC50 [9]: 8 µg/mL
Activity [25]: 4.7%
Activity [26]: 1.3%
MIC50 [10]: 1 µg/mL
Activity [27]: 16.3%

CN(CC(=O)Nc1ccncc1)C(=O)c1cccc2ccccc12
MIC50 [2]: 8 µg/mL
MIC50 [3]: 0.5 µg/mL
MIC50 [5]: 0.5 µg/mL
MIC50 [6]: 1 µg/mL
MIC50 [10]: 0.5 µg/mL

CC(C)C(NC(=O)c1cccc2ccccc12)C(=O)NC(Cn1ccnc1)C(=O)c1ccccc1 (stereo unspecified)
MIC50 [2]: > 16 µg/mL
MIC50 [3]: 0.5 µg/mL
MIC50 [5]: 0.25 µg/mL
MIC50 [6]: 0.5 µg/mL
MIC50 [10]: 1 µg/mL

CN(C/C=C/c1ccccc1)Cc1cccc2ccccc12 [NAFTIFINE]
MIC50 [1]: > 16 µg/mL
MIC50 [2]: 8 µg/mL
MIC50 [3]: 0.25 µg/mL
IC50 [28]: 284 nM
Activity [18]: Active
MIC50 [4]: > 16 µg/mL
MIC50 [5]: 0.5 µg/mL
Activity [19]: Active
MIC50 [6]: 0.5 µg/mL
Activity [21]: Active
MIC50 [7]: > 16 µg/mL
MIC50 [8]: > 16 µg/mL
MIC50 [9]: > 16 µg/mL
MIC50 [10]: 2 µg/mL

CN(CC(=O)NCc1ccncc1)C(=O)c1ccc2ccccc2c1
MIC50 [2]: 8 µg/mL
MIC50 [3]: 2 µg/mL
MIC50 [5]: 0.25 µg/mL
MIC50 [6]: 1 µg/mL
MIC50 [10]: 0.5 µg/mL

From ChEMBL document CHEMBL4732095, “Novel naphthylamide derivatives as dual-target antifungal inhibitors: Design, synthesis and biological evaluation” (Eur J Med Chem, 2021)
